The test system of data set [1] is Spleen. Briefly: Biodistribution in spleen of C57BL/6 mouse xenografted with mouse B16F10 cells at 3.7 MBq, iv after 2 hrs by gamma-scintillation counting analysis. It is filed as ADME, organism-based, B16-F10. The following applies: in vivo. In outline:
(§1)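 1.0 × 10^6 B16F10 cells in PBS injected subcutaneously into the right shoulder of C57BL/6 mice, grown to 0.5 cm (~10 day). Tail-vein injection of about 3.7 MBq (100 μCi) 18F probe in PBS (0.1 M, pH 7.4). Killed at 1.0 or 2.0 h p.i. (n = 4 per group). Tissues excised, weighed and gamma-counted; uptake expressed as %ID/g, mean ± SD.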

The test system of data set [2] is Intestine. Briefly: Biodistribution in intestine of C57BL/6 mouse xenografted with mouse B16F10 cells at 3.7 MBq, iv after 2 hrs by gamma-scintillation counting analysis. It is filed as ADME, organism-based, B16-F10. Particulars: in vivo. Put shortly: as §1
The subject of data set [3] is Pancreas. As to the kind of experiment: Biodistribution in pancreas of C57BL/6 mouse xenografted with mouse B16F10 cells at 3.7 MBq, iv after 2 hrs by gamma-scintillation counting analysis. Particulars: in vivo. It is filed as ADME, organism-based, B16-F10. Put shortly:
as §1

Data set [4] deals with Mus musculus. Briefly: Biodistribution in eye of C57BL/6 mouse xenografted with mouse B16F10 cells at 3.7 MBq, iv after 2 hrs by gamma-scintillation counting analysis. The following applies: in vivo. It is filed as ADME, organism-based, B16-F10. Put shortly: as §1
For data set [5], the system named is Bone. As to the kind of experiment: Biodistribution in bone of C57BL/6 mouse xenografted with mouse B16F10 cells at 3.7 MBq, iv after 2 hrs by gamma-scintillation counting analysis. The following applies: in vivo. It is filed as ADME, organism-based, Bone element, B16-F10. Put shortly:
as §1

Data set [6] deals with Intestine. Briefly: Biodistribution in intestine of C57BL/6 mouse xenografted with mouse B16F10 cells at 3.7 MBq, iv after 1 hr by gamma-scintillation counting analysis. It is filed as ADME, organism-based, B16-F10. The following applies: in vivo. Put shortly: as §1
Data set [7] concerns Pancreas. As to the kind of experiment: Biodistribution in pancreas of C57BL/6 mouse xenografted with mouse B16F10 cells at 3.7 MBq, iv after 1 hr by gamma-scintillation counting analysis. It is filed as ADME, organism-based, B16-F10. Particulars: in vivo. In outline:
as §1

The subject of data set [8] is Kidney. Briefly: Biodistribution in kidney of C57BL/6 mouse xenografted with mouse B16F10 cells at 3.7 MBq, iv after 2 hrs by gamma-scintillation counting analysis. It is filed as ADME, organism-based, B16-F10. The following applies: in vivo. In outline:
as §1

The subject of data set [9] is Zone of skin. Briefly: Biodistribution in skin of C57BL/6 mouse xenografted with mouse B16F10 cells at 3.7 MBq, iv after 1 hr by gamma-scintillation counting analysis. It is filed as ADME, organism-based, B16-F10. Particulars: in vivo. In outline: as §1
For data set [10], the system named is Nucleic Acid. Briefly: Ratio of drug uptake in tumor to blood of C57BL/6 mouse xenografted with mouse B16F10 cells at 3.7 MBq, iv after 1 hr by gamma-scintillation counting analysis. The following applies: tumour. It is filed as ADME, organism-based, B16-F10. Put shortly: (§2)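 Same subcutaneous B16F10 model and tail-vein dose of about 3.7 MBq (100 μCi), n = 4 per group. Dissection at 1 or 2 h p.i. Gamma-counter %ID/g of tumor divided by that of blood, lung, liver or muscle, given as mean ± SD.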

The nature of data set [11]: Drug uptake in tumor of C57BL/6 mouse xenografted with mouse B16F10 cells at 3.7 MBq, iv after 2 hrs by PET imaging analysis. It is filed as ADME, organism-based, Neoplasm, B16-F10. The following applies: in vivo. In outline:
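Static small-animal PET at 0.5, 1 and 2 h after tail-vein injection of ~3.7 MBq (100 μCi) into B16F10-bearing C57BL/6 mice (n = 4 per probe). Isoflurane anesthesia, 5% induction and 2% maintenance in O2. Decay-corrected images. ROI-derived %ID/g assumes 1 g/ml density, without attenuation correction. Mean ± SD.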

The subject of data set [12] is Muscle tissue. Briefly: Biodistribution in muscle of C57BL/6 mouse xenografted with mouse B16F10 cells at 3.7 MBq, iv after 1 hr by gamma-scintillation counting analysis. It is filed as ADME, organism-based, B16-F10. Particulars: in vivo. Put shortly: as §1
Data set [13] concerns Nucleic Acid. As to the kind of experiment: Ratio of drug uptake in tumor to muscle of C57BL/6 mouse xenografted with mouse B16F10 cells at 3.7 MBq, iv after 1 hr by gamma-scintillation counting analysis. Particulars: in vivo. It is filed as ADME, organism-based, B16-F10. Put shortly: as §2
Data set [14] deals with Brain. Briefly: Biodistribution in brain of C57BL/6 mouse xenografted with mouse B16F10 cells at 3.7 MBq, iv after 1 hr by gamma-scintillation counting analysis. It is filed as ADME, organism-based, B16-F10. The following applies: in vivo. Put shortly: as §1
The subject of data set [15] is Blood. Briefly: Biodistribution in blood of C57BL/6 mouse xenografted with mouse B16F10 cells at 3.7 MBq, iv after 2 hrs by gamma-scintillation counting analysis. It is filed as ADME, organism-based, B16-F10. The following applies: in vivo. In outline:
as §1

Structures are written as SMILES.

With `CCN(CC)CCNC(=O)c1ccc([18F])cn1`, the Drug uptake in data set [1] is given as 1.13 % ID/g; in [2], 0.88 % ID/g; in [3] it was 0.61 % ID/g; in data set [4], 32.83 % ID/g; in [5] it was 1.72 % ID/g; in data set [6], 2.01 % ID/g. In addition, the Drug uptake amounted to 1.61 % ID/g in data set [7]; 1.03 % ID/g in [8]; 1.3 % ID/g in [9]; 16.87 % ID/g in data set [11]; 1.16 % ID/g in [12]; 1.28 % ID/g in [14]. Besides, the Drug uptake in data set [15] came out at 0.19 % ID/g. For the same molecule, the figures for the Ratio in [10] and in data set [13] were 41.44 and 13.84, respectively.

These data come from ChEMBL document CHEMBL2311435, “Development of 18F-labeled picolinamide probes for PET imaging of malignant melanoma” (J Med Chem, 2013).
